Laboratory results as given in ChEMBL document CHEMBL1134607, “Synthesis and structure-activity relationships of a new model of arylpiperazines. Study of the 5-HT(1a)/alpha(1)-adrenergic receptor affinity by classical hansch analysis, artificial neural networks, and computational simulation of ligand recognition” (J Med Chem, 2001).

Experiments:
[1] = molecular target: T1, 5-hydroxytryptamine receptor 1A (Rattus norvegicus, UniProt P19327); assay: In vitro binding affinity towards 5-hydroxytryptamine 1A receptor in rat cerebral cortex membranes; type: cell membranes, Membrane
T1 sequence (P19327 whole entry): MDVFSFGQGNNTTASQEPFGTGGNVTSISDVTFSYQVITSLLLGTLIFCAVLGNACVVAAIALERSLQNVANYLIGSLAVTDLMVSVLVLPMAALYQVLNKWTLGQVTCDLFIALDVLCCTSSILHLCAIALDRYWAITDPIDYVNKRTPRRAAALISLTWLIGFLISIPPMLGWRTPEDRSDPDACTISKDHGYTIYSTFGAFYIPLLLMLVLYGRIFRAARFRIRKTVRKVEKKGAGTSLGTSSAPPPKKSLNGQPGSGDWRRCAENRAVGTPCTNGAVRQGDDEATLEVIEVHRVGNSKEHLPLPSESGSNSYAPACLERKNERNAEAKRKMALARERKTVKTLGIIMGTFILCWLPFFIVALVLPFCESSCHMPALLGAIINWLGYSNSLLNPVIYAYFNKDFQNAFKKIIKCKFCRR
In short: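 Rat cerebral cortex membranes, washed and preincubated 10 min at 37 °C. About 1 mg protein incubated 15 min at 37 °C with 0.6 nM [3H]8-OH-DPAT in 50 mM Tris-HCl pH 7.4 containing 10 nM clonidine and 30 nM prazosin. Nonspecific binding with 10 µM 5-HT. Triplicates, filtration, scintillation counting. Ki by Cheng-Prusoff from fitted IC50. Prescreen at 10^-6 M, full curves if displacement ≥55%.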

[2] = molecular target: T2, Adrenergic receptor alpha-1 (Rattus norvegicus, UniProt P15823+P23944+P43140); assay: In vitro binding affinity towards alpha-1 adrenergic receptor in rat cerebral cortex membranes; type: cell membranes, Membrane
T2 sequence (P15823 whole entry): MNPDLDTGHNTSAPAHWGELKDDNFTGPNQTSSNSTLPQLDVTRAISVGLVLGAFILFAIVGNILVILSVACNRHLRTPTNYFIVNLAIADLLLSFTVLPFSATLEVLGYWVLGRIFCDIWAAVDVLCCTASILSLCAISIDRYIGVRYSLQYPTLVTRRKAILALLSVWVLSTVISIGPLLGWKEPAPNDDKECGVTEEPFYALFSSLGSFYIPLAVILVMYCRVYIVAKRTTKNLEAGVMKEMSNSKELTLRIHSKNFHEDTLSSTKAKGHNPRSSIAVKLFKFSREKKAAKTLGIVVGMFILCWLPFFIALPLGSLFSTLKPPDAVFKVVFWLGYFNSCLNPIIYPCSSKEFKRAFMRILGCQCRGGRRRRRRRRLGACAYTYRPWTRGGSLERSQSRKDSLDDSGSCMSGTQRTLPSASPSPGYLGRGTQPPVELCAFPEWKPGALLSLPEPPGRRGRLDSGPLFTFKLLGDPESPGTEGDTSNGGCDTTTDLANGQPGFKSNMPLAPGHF
T2 sequence (P23944 whole entry): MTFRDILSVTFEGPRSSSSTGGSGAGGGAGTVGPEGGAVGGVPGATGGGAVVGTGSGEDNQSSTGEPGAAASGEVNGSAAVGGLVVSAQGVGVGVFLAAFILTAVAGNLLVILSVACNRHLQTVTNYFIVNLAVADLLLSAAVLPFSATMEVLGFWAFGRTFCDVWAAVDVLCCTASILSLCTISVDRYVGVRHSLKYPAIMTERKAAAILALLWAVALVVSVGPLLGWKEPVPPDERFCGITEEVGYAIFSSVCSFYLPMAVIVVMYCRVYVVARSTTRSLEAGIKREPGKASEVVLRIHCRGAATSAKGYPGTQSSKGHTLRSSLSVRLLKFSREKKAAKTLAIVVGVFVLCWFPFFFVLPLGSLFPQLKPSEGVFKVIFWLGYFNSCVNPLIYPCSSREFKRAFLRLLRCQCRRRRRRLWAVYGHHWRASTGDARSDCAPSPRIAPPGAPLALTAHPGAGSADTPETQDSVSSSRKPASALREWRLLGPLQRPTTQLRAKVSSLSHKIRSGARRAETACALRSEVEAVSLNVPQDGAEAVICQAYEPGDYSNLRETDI
T2 sequence (P43140 whole entry): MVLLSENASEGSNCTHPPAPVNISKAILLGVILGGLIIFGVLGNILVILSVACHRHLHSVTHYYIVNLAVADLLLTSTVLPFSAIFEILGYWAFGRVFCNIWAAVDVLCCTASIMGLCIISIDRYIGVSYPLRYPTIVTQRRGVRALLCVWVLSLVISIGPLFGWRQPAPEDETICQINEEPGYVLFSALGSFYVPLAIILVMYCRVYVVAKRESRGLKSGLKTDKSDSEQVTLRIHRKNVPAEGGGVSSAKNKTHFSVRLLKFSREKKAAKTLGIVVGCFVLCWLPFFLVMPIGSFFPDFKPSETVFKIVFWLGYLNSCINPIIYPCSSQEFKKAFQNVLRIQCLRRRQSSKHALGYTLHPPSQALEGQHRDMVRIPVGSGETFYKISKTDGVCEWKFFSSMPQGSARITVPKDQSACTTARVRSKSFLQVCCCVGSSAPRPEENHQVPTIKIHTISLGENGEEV
In short: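 Rat cerebral cortex membranes in 50 mM Tris-HCl, 10 mM MgCl2, pH 7.4. About 250 µg protein incubated 30 min at 25 °C with 0.2 nM [3H]prazosin. Nonspecific binding with 10 µM phentolamine. Triplicates, filtration, scintillation counting. Ki by Cheng-Prusoff from iteratively fitted IC50. Prescreen at 10^-6 M, dose-response curves if displacement ≥55%.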

Question: Which Ki [1] does the source give for `O=C1C2CCCCN2C(=O)N1CCCCN1CCN(c2ccccc2Br)CC1` (configuration not stated) here?
Answer: 0.0034 µM

Question: What about the Ki [2] of the same compound?
Answer: 0.0062 µM

Question: Which results are given for `O=C1C2CCCCN2C(=O)CN1CCCN1CCN(c2cccc(C(F)(F)F)c2)CC1` (configuration not stated)?
Answer: Ki [1]: 0.179 µM; Ki [2]: 0.339 µM

Question: Which Ki [1] does the source give for `N#Cc1ccccc1N1CCN(CCCN2CC(=O)N3CCCC3C2=O)CC1` (configuration not stated) here?
Answer: 0.027 µM

Question: And the Ki [2]?
Answer: 0.017 µM

Question: For `CCCOC(=O)c1ccccc1N1CCN(CCCN2CC(=O)N3CCCC3C2=O)CC1` (configuration not stated), which Ki [2] is on record?
Answer: 0.012 µM

Question: With `Cc1ccccc1N1CCN(CCCN2C(=O)C3CCCCN3C2=O)CC1` (configuration not stated) as the compound, how does the Ki [1] read?
Answer: 0.22 µM

Question: What about the Ki [2] of the same compound?
Answer: 0.0057 µM

Question: `N#Cc1ccccc1N1CCN(CCCN2C(=O)C3CCCCN3C2=O)CC1` (configuration not stated) was tested. Which Ki [1] did it give?
Answer: 0.065 µM

Question: And the Ki [2]?
Answer: 0.0082 µM

Question: Which results are given for `N#Cc1ccccc1N1CCN(CCCCN2C(=O)C3CCCN3C2=O)CC1` (configuration not stated)?
Answer: Ki [1]: 0.004 µM; Ki [2]: 0.0049 µM

Question: How did the Ki [1] turn out when `COc1ccccc1N1CCN(CCCCN2CC(=O)N3CCCC3C2=O)CC1` (configuration not stated) was run?
Answer: 0.012 µM

Question: What about the Ki [2] of the same compound?
Answer: 0.025 µM

Question: `CC(C)C(=O)Nc1cccc(N2CCN(CCCCN3C(=O)C4CCCN4C3=O)CC2)c1.Cl` (configuration not stated) was tested. Which Ki [1] did it give?
Answer: 0.193 µM

Question: And the Ki [2]?
Answer: 5.425 µM

Question: What does the source list for `CCCCOc1ccccc1N1CCN(CCCN2C(=O)C3CCCN3C2=O)CC1` (configuration not stated)?
Answer: Ki [1]: 0.015 µM; Ki [2]: 0.0064 µM

Question: Which Ki [2] does the source give for `Cc1ccccc1N1CCN(CCCCN2C(=O)C3CCCN3C2=O)CC1` (configuration not stated) here?
Answer: 0.007 µM

Question: For `CCS(=O)(=O)Nc1cccc(N2CCN(CCCCN3C(=O)C4CCCN4C3=O)CC2)c1` (configuration not stated), which Ki [2] is on record?
Answer: > 1 µM

Question: For `O=C1C2CCCN2C(=O)CN1CCCCN1CCN(c2cccc(C(F)(F)F)c2)CC1` (configuration not stated), which Ki [1] is on record?
Answer: 0.0055 µM

Question: What about the Ki [2] of the same compound?
Answer: 0.072 µM

Question: How did the Ki [1] turn out when `Cc1ccccc1N1CCN(CCCCN2CC(=O)N3CCCCC3C2=O)CC1` (configuration not stated) was run?
Answer: 0.032 µM

Question: And the Ki [2]?
Answer: 0.027 µM

Question: `Nc1cccc(N2CCN(CCCN3C(=O)C4CCCN4C3=O)CC2)c1` (configuration not stated) was tested. Which Ki [1] did it give?
Answer: 1.18 µM

Question: And the Ki [2]?
Answer: 0.393 µM

Question: How did the Ki [1] turn out when `CCCOC(=O)c1ccccc1N1CCN(CCCCN2CC(=O)N3CCCCC3C2=O)CC1` (configuration not stated) was run?
Answer: 0.028 µM

Question: What about the Ki [2] of the same compound?
Answer: 0.392 µM

Question: Which Ki [1] does the source give for `CCCCOc1ccccc1N1CCN(CCCN2CC(=O)N3CCCCC3C2=O)CC1` (configuration not stated) here?
Answer: 0.092 µM

Question: And the Ki [2]?
Answer: 0.013 µM

Question: Which Ki [1] does the source give for `CCCCOc1ccccc1N1CCN(CCCCN2CC(=O)N3CCCC3C2=O)CC1` (configuration not stated) here?
Answer: 0.0087 µM

Question: And the Ki [2]?
Answer: 0.0105 µM

Question: What does the source list for `CCCNC(=O)c1ccccc1N1CCN(CCCCN2C(=O)C3CCCCN3C2=O)CC1` (configuration not stated)?
Answer: Ki [1]: 0.378 µM; Ki [2]: 0.521 µM

Question: Which results are given for `N#Cc1ccccc1N1CCN(CCCCN2CC(=O)N3CCCCC3C2=O)CC1` (configuration not stated)?
Answer: Ki [1]: 0.015 µM; Ki [2]: 0.03 µM

Question: Which results are given for `CCCOC(=O)c1ccccc1N1CCN(CCCCN2C(=O)C3CCCN3C2=O)CC1` (configuration not stated)?
Answer: Ki [1]: 0.0048 µM; Ki [2]: 0.041 µM

Question: For `CCCNC(=O)c1ccccc1N1CCN(CCCN2C(=O)C3CCCN3C2=O)CC1` (configuration not stated), which Ki [1] is on record?
Answer: 0.808 µM

Question: What about the Ki [2] of the same compound?
Answer: 0.608 µM

Question: For `CC(C)C(=O)Nc1cccc(N2CCN(CCCN3C(=O)C4CCCCN4C3=O)CC2)c1` (configuration not stated), which Ki [1] is on record?
Answer: 0.776 µM

Question: What about the Ki [2] of the same compound?
Answer: 4.43 µM

Question: Which Ki [1] does the source give for `CC(C)C(=O)Nc1cccc(N2CCN(CCCN3CC(=O)N4CCCC4C3=O)CC2)c1` (configuration not stated) here?
Answer: 0.266 µM

Question: And the Ki [2]?
Answer: 1.44 µM

Question: What does the source list for `O=C1C2CCCN2C(=O)N1CCCN1CCN(c2cccc(Br)c2)CC1` (configuration not stated)?
Answer: Ki [1]: 0.034 µM; Ki [2]: 0.025 µM

Question: `CCCNC(=O)c1ccccc1N1CCN(CCCCN2CC(=O)N3CCCC3C2=O)CC1` (configuration not stated) was tested. Which Ki [1] did it give?
Answer: 1.23 µM

Question: What about the Ki [2] of the same compound?
Answer: 1.354 µM

Question: Which results are given for `CCCCOc1ccccc1N1CCN(CCCCN2C(=O)C3CCCCN3C2=O)CC1` (configuration not stated)?
Answer: Ki [1]: 0.0022 µM; Ki [2]: 0.005 µM

Question: What does the source list for `O=C1C2CCCCN2C(=O)N1CCCCN1CCN(c2cccc(Br)c2)CC1` (configuration not stated)?
Answer: Ki [1]: 0.0054 µM; Ki [2]: 0.0059 µM

Question: What does the source list for `Nc1cccc(N2CCN(CCCCN3C(=O)C4CCCCN4C3=O)CC2)c1` (configuration not stated)?
Answer: Ki [1]: 0.068 µM; Ki [2]: 0.231 µM

Question: `CCCOC(=O)c1ccccc1N1CCN(CCCN2C(=O)C3CCCCN3C2=O)CC1` (configuration not stated) was tested. Which Ki [1] did it give?
Answer: 0.046 µM

Question: What about the Ki [2] of the same compound?
Answer: 0.013 µM

Question: For `CCCNC(=O)c1ccccc1N1CCN(CCCN2CC(=O)N3CCCCC3C2=O)CC1` (configuration not stated), which Ki [1] is on record?
Answer: 4.61 µM

Question: And the Ki [2]?
Answer: 0.811 µM

Question: What does the source list for `CC(C)C(=O)Nc1cccc(N2CCN(CCCCN3CC(=O)N4CCCCC4C3=O)CC2)c1` (configuration not stated)?
Answer: Ki [1]: 0.198 µM; Ki [2]: 16.14 µM

Question: With `Cc1ccccc1N1CCN(CCCN2CC(=O)N3CCCC3C2=O)CC1` (configuration not stated) as the compound, how does the Ki [1] read?
Answer: 0.048 µM

Question: And the Ki [2]?
Answer: 0.017 µM

Question: How did the Ki [1] turn out when `O=C1C2CCCCN2C(=O)N1CCCCN1CCN(c2ccccc2Oc2ccccc2)CC1` (configuration not stated) was run?
Answer: 0.0006 µM

Question: What about the Ki [2] of the same compound?
Answer: 0.0024 µM

Question: How did the Ki [1] turn out when `COc1ccccc1N1CCN(CCCN2CC(=O)N3CCCCC3C2=O)CC1` (configuration not stated) was run?
Answer: 0.143 µM

Question: And the Ki [2]?
Answer: 0.029 µM
